In assay [1] the target is T1, Toll-like receptor 2 (Homo sapiens, UniProt O60603). In words: Antagonistic potency at TLR2 expressed in HEK293 cells. It is filed as functional, cell-based.
The target in assay [2] is Toll-like receptor 4 (Homo sapiens, UniProt O00206). In words: Antagonistic potency at human TLR4 expressed in HEK293 cells. It is filed as functional, cell-based.
For assay [3], the target named is T1, Toll-like receptor 2. In words: Antagonistic activity at TLR in human PBMC. It is filed as functional. The procedure, abridged: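 PBMCs purified from heparinized blood of healthy human donors, seeded at 50,000 cells per well. Pam3CysSK4 (50 ng/ml) added together with compound at 30, 10, 3, 1, 0.3, 0.1 and 0.03 µM; 6 h at 37 °C. Supernatants collected by centrifugation, stored at -20 °C, TNFα measured by ELISA.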

T1 sequence (O60603 whole entry): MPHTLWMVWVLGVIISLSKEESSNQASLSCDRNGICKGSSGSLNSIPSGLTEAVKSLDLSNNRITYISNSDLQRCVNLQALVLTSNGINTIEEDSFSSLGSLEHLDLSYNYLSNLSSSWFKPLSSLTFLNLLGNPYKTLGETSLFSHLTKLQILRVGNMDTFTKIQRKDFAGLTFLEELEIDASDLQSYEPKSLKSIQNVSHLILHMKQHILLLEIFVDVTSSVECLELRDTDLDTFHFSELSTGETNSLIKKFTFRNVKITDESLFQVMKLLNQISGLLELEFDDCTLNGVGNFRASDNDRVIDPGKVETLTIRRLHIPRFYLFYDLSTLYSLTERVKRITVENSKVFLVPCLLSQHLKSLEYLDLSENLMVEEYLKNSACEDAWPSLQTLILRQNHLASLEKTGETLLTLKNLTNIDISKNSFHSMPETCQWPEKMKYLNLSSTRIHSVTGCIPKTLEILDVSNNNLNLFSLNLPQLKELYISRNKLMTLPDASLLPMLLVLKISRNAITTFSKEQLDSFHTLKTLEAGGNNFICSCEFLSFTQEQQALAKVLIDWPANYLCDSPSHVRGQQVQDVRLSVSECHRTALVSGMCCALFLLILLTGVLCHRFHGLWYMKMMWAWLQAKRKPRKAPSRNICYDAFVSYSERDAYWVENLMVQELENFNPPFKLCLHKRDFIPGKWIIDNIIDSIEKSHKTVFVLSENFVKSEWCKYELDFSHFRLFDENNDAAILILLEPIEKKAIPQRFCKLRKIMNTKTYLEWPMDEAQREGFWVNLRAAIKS
Chain of Toll-like receptor 4 (O00206 whole entry): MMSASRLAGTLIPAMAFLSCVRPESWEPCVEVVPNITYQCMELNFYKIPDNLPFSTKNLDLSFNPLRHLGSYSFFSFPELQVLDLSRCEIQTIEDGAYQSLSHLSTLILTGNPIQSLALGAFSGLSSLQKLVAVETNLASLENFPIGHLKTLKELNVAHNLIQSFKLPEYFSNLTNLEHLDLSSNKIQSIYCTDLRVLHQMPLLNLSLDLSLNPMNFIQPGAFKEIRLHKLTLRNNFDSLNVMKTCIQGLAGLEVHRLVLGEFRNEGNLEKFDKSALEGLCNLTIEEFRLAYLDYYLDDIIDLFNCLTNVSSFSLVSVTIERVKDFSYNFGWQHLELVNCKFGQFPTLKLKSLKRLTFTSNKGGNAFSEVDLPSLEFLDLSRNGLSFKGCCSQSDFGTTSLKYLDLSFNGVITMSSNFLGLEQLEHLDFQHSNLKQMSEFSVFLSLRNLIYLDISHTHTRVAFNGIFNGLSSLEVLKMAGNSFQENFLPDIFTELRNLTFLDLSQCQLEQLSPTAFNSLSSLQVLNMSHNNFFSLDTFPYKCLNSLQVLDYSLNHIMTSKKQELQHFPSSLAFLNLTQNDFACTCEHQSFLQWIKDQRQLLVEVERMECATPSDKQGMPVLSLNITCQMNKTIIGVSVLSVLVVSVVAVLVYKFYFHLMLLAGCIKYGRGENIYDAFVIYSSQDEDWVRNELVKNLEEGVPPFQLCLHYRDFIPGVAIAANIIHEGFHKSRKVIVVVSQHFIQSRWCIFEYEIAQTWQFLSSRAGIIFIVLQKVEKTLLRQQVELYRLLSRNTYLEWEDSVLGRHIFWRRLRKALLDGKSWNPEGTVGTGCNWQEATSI

In general, IC50 refers to the concentration that inhibits the measured activity by half. Take `CCCCCCCCCCCCCC(=O)O[C@H](COCC[C@@H](CCCCCCC)OC(=O)CCCCCCCCCCC)COP(=O)(O)OCCNC(=O)C(Cc1ccc(O)cc1)C(=O)O` (some centres undefined): half-maximal inhibition in assay [1] (IC50) was put at 1250 nM. This lies in the single-digit micromolar range.
For the compound `CCCCCCCCCCCCCC(=O)N[C@@H](COCC[C@@H](CCCCCCC)OC(=O)CCCCCCCCCCC)COP(=O)(O)OCCNC(=O)C(Cc1ccc(O)cc1)C(=O)O` (some centres undefined), the values for the IC50 in assay [1] and in assay [2] were 22000 nM and 250 nM, respectively.
`CCCCCCCCCCCCCC(=O)N[C@H](COCC[C@@H](CCCCCCC)OC(=O)CCCCCCCCCCC)COP(=O)(O)OCCNC(=O)CCc1ccc(O)cc1`: the 50% inhibitory concentration (IC50) in assay [1] is 2150 nM.
For the compound `CCCCCCCCCCCCCC(=O)N[C@H](COCC[C@H](CCCCCCC)OC(=O)CCCCCCCCCCC)COP(=O)(O)OCCNC(=O)C(Cc1ccc(O)cc1)C(=O)O` (some centres undefined), the half-maximal inhibitory concentration (IC50) amounted to 6460 nM in assay [1] and 160 nM in assay [2].
The matching figures for `CCCCCCCCCCCCCC(=O)N[C@@H](COCC[C@H](CCCCCCC)OC(=O)CCCCCCCCCCC)COP(=O)(O)OCCNC(=O)C(Cc1ccc(O)cc1)C(=O)O` (some centres undefined): 6900 nM and 80 nM.
Regarding `CCCCCCCCCCCCCC(=O)N[C@@H](COP(=O)(O)OCCNC(=O)C(Cc1ccc(O)cc1)C(=O)O)C(=O)OCC[C@@H](CCCCCCC)OC(=O)CCCCCCCCCCC` (some centres undefined), in assay [1], the IC50 was found to be 950 nM.
Still for that read-out and setting: the result for `CCCCCCCCCCCCCC(=O)N[C@H](COCC[C@@H](CCCCCCC)NC(=O)CCCCCCCCCCC)COP(=O)(O)OCCNC(=O)C(Cc1ccc(O)cc1)C(=O)O` (some centres undefined) reads 5200 nM.
As to `CCCCCCCCCCCCCC(=O)N[C@H](COCC[C@@H](CCCCCCC)OC(=O)CCCCCCCCCCC)COP(=O)(O)OCCNC(=O)C(Cc1ccc(O)cc1)C(=O)O` (some centres undefined), the IC50 in assay [3] worked out at 1600 nM; in assay [1], 3070 nM; in assay [2], 350 nM.
As to `CCCCCCCCCCCCCC(=O)N[C@@H](COP(=O)(O)OCCNC(=O)C(Cc1ccc(O)cc1)C(=O)O)C(=O)NCC[C@@H](CCCCCCC)OC(=O)CCCCCCCCCCC` (some centres undefined), the IC50 in assay [1] was determined as 900 nM.

The values above are taken from ChEMBL document CHEMBL1141958, “Toll-like receptor 2 antagonists. Part 1: preliminary SAR investigation of novel synthetic phospholipids” (Bioorg Med Chem Lett, 2005).
